This note sets out measurements from paper PMC8929335 (Pharmacology Research & Perspectives, 2022).

Bounds are passed on as bounds.

A short description of data set [1]: NHP brain-to-plasma Kp,uu experiment. The format is in vivo, cynomolgus monkeys. The conditions noted are these: cynomolgus, cynomolgus monkey, intravenous. The method in brief: (§1)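 Cynomolgus monkeys (six total) received a three‐compound cassette in 10% captisol in sterile water as a 15 min IV infusion via saphenous or cephalic vein. Plasma (vena cava, K₂EDTA), lumbar CSF after euthanasia, and excised brain were taken from 2 animals per time point at about 17, 30 and 60 min after infusion start. Samples were quantified by LC‐MS/MS after protein precipitation, and Kp,uu was calculated from unbound concentrations.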

The nature of data set [2]: NHP CSF-to-plasma Kp,uu experiment. The conditions noted are these: cynomolgus, cynomolgus monkey, intravenous. The class given is in vivo, cynomolgus monkeys. The method, boiled down: as §1
Data set [3] deals with MDR1 (Homo sapiens, UniProt P08183). The data set is described as follows: NIH MDR1-MDCKI transwell efflux assay. The class given is in vitro ADME.
Chain of MDR1 (P08183 whole entry): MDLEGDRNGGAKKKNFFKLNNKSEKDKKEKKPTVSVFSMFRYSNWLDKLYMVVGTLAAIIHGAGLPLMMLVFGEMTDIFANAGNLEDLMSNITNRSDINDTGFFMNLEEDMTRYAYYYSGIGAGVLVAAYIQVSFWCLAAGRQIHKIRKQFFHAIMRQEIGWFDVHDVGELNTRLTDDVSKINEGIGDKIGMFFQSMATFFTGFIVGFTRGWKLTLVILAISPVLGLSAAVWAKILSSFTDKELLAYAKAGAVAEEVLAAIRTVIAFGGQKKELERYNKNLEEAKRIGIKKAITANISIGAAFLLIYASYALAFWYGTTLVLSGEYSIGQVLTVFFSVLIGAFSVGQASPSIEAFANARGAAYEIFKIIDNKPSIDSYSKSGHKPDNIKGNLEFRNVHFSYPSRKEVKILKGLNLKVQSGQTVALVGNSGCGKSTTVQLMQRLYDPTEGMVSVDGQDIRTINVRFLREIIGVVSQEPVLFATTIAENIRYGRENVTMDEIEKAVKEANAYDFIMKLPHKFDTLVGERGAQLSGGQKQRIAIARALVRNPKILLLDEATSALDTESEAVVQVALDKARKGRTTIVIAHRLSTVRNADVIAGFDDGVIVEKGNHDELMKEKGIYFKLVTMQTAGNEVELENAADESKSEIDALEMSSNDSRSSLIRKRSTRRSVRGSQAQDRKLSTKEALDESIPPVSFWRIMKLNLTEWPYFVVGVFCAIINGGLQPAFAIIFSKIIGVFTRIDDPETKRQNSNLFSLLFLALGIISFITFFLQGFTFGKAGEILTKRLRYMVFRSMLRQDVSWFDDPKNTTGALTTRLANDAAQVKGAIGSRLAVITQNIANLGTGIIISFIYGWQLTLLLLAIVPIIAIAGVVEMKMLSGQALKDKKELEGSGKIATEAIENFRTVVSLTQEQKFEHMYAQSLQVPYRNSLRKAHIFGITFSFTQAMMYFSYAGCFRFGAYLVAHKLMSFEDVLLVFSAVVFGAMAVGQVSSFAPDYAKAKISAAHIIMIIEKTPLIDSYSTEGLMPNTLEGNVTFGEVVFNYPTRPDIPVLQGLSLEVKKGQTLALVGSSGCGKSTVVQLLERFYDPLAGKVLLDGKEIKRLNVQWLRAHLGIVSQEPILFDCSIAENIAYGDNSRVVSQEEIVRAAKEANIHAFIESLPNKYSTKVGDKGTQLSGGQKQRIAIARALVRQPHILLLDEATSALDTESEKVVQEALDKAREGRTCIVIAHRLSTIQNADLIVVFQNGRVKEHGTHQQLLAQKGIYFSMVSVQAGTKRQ
Data set [4] addresses T1, breast cancer resistance protein (BCRP) (Homo sapiens, UniProt Q9UNQ0).
T1 sequence (Q9UNQ0 1-655): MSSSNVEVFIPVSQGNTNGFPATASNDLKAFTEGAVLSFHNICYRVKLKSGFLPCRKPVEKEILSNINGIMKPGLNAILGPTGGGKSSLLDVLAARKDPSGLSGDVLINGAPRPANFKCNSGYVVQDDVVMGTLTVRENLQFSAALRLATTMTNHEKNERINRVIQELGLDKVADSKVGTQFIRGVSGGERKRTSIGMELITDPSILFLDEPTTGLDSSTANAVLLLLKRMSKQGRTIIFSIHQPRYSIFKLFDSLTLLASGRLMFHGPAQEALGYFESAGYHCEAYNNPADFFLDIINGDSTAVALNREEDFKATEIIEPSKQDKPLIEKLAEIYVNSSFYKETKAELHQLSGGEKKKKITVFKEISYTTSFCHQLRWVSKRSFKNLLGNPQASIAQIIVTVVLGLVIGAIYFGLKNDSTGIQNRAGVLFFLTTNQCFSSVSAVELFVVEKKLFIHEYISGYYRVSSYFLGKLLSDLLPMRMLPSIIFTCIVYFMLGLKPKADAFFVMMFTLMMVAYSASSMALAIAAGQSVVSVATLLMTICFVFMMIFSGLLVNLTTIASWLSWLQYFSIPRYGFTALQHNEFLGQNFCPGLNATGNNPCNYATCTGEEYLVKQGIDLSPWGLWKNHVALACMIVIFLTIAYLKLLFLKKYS
In words: BCRP transwell efflux ratio. The class given is in vitro ADME. The note with it: B_A Papp (n = 3) / A_B Papp (n = 3).

A short description of data set [5]: MDCK A-B passive permeability. The format is in vitro ADME, canine. The conditions noted are these: dog. The method in brief: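 MDCKII cells seeded at 60 000 cells/cm² on 1 µm pore transwell inserts and used on day 4. Test compound at 1 µM in HBSS added to donor, with 0.1% BSA in receiver. Donor sampled at 0 min; donor and receiver sampled at 90 min, 37°C, analysed by LC‐MS/MS. Papp = (dQ/dt)/(A×C0). Monolayer integrity confirmed by lucifer yellow A‐B <2%; recovery >70%.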

Data set [6] can be described thus: NHP brain tissue binding. The note with it: monkey, brain homogenate. The class given is in vitro ADME. The method, boiled down:
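Brain was homogenized in PBS at 1:3 (w:v) and dialysed against PBS in a rapid equilibrium dialysis device for 18 h at 37°C, 5% CO₂, shaking at 150 rpm. Samples were matrix‐matched, precipitated with acetonitrile containing internal standard, and analysed by LC‐MS/MS. fu = receiver/donor peak‐area ratio, corrected for dilution factor 4.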

Data set [7] is described as follows: NHP brain-to-plasma and CSF-to-plasma Kp,uu time course experiment. The note with it: IV infusion for 15 min. The format is in vivo, cynomolgus monkeys. The method in brief: as §1

As usually defined, the efflux ratio is a quotient of directional permeabilities that is used to spot active efflux. A word on the Papp A→B: it is the apparent permeability from the apical to the basolateral side of a cell layer. The low end stands for slow passage, the high end for fast passage. Broadly, the fraction unbound is the share of the substance not bound to proteins or other matrix. As to `Cc1cc(=O)n(-c2ccccc2)n1C` [Antipyrine], the Kp uu in data set [1] is 0.96. The compound further came in with a Kp uu at 1 h in data set [2] of 1. Besides, the MDR1/BCRP substrate classification result in data set [3] (ER of 3 as cutoff to classify substrates) was “no MDR1/BCRP efflux transporter interactions”. Also, the efflux ratio at 90 min, 1 µM in data set [3] (human, MDCK-MDR1) amounted to 1. For the same compound, in data set [4], the “BCRP ER” value is 0.9. In data set [5], this compound had a Papp A→B at 90 min, 1 µM of 32.8 ± 9 ×10⁻⁶ cm/s. In data set [6], this compound came in with a fraction unbound at 18 h of around 1. The “Time for unbound brain concentration to reach equilibrium with unbound plasma concentration” value in data set [7] is reported as at most 15 min. For the same compound, in data set [7] (lumbar CSF), the “Time for lumbar CSF to equilibrate with plasma” value is listed as ~ 1 h.
`C=C[C@H]1C[N@@]2CC[C@H]1C[C@@H]2[C@@H](O)c1ccnc2ccc(OC)cc12` [quinidine]: in data set [3] (NIH MDR1-MDCKI vs internal MDR1-MDCKII), the “ER in NIH MDR1 assay relative to current MDR1 assay” value is “more than 10 fold”.
